Measurements taken from ChEMBL document CHEMBL3585281, “Antibacterial Labdane Diterpenoids from Vitex vestita” (2015).
Converted amounts (≈) assume the structure as drawn.

Key:
Format in all cases: functional
Bacillus cereus [1] = experiment: Antibacterial activity against Bacillus cereus CIP 6624 after 18 hrs by agar dilution method
Outline: (§1)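 Agar-dilution MIC against Gram-positive strains. Compounds in DMSO, geometric dilutions giving final 100−0.75 mg/L in Mueller Hinton agar. Strains grown 18 h at 37 °C in trypticase soy broth, diluted in sterile water, spotted by Steers inoculator (about 1000 UFC/spot). Plates incubated 18 h at 37 °C; DMSO blank; ofloxacin positive control. MIC = lowest concentration with no visible growth.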

Bacillus cereus [2] = experiment: Antibacterial activity against Bacillus cereus N190 after 18 hrs by agar dilution method; outline: as §1
Bacillus cereus [3] = experiment: Antibacterial activity against Bacillus cereus N258 after 18 hrs by agar dilution method; outline: as §1
Bacillus cereus [4] = experiment: Antibacterial activity against Bacillus cereus N349 after 18 hrs by agar dilution method; outline: as §1
Bacillus spizizenii = experiment: Antibacterial activity against Bacillus subtilis ATCC 6633 after 18 hrs by agar dilution method; outline: as §1
Corynebacterium striatum = experiment: Antibacterial activity against Corynebacterium striatum N840 after 18 hrs by agar dilution method; outline: as §1
Enterococcus avium = experiment: Antibacterial activity against Enterococcus avium CIP 104053 after 18 hrs by agar dilution method; outline: as §1
[5] = tested on: Enterococcus casseliflavus; experiment: Antibacterial activity against Enterococcus casseliflavus N487 after 18 hrs by agar dilution method; outline: as §1
[6] = tested on: Enterococcus casseliflavus; experiment: Antibacterial activity against Enterococcus casseliflavus CIP 103018 after 18 hrs by agar dilution method; outline: as §1
Enterococcus durans = experiment: Antibacterial activity against Enterococcus durans CIP 104999 after 18 hrs by agar dilution method; outline: as §1
Enterococcus faecalis [7] = experiment: Antibacterial activity against Enterococcus faecalis CIP 103214 after 18 hrs by agar dilution method; outline: as §1
Enterococcus faecalis [8] = experiment: Antibacterial activity against Enterococcus faecalis CIP 104676 after 18 hrs by agar dilution method; outline: as §1
Enterococcus faecalis [9] = experiment: Antibacterial activity against Enterococcus faecalis N491 after 18 hrs by agar dilution method; outline: as §1
Enterococcus faecalis [10] = experiment: Antibacterial activity against Enterococcus faecalis N518 after 18 hrs by agar dilution method; outline: as §1
Enterococcus faecalis [11] = experiment: Antibacterial activity against Enterococcus faecalis N520 after 18 hrs by agar dilution method; outline: as §1
Enterococcus faecium [12] = experiment: Antibacterial activity against Enterococcus faecium CIP 103014 after 18 hrs by agar dilution method; outline: as §1
Enterococcus faecium [13] = experiment: Antibacterial activity against Enterococcus faecium CIP 107387 after 18 hrs by agar dilution method; outline: as §1
Enterococcus faecium [14] = experiment: Antibacterial activity against Enterococcus faecium N490 after 18 hrs by agar dilution method; outline: as §1
Enterococcus faecium [15] = experiment: Antibacterial activity against Enterococcus faecium N507 after 18 hrs by agar dilution method; outline: as §1
Enterococcus faecium [16] = experiment: Antibacterial activity against Enterococcus faecium N733 after 18 hrs by agar dilution method; outline: as §1
Enterococcus faecium [17] = experiment: Antibacterial activity against Enterococcus faecium N823 after 18 hrs by agar dilution method; outline: as §1
Enterococcus gallinarum [18] = experiment: Antibacterial activity against Enterococcus gallinarum CIP 105985 after 18 hrs by agar dilution method; outline: as §1
Enterococcus gallinarum [19] = experiment: Antibacterial activity against Enterococcus gallinarum N489 after 18 hrs by agar dilution method; outline: as §1
Enterococcus gallinarum [20] = experiment: Antibacterial activity against Enterococcus gallinarum N492 after 18 hrs by agar dilution method; outline: as §1
Enterococcus hirae = experiment: Antibacterial activity against Enterococcus hirae CIP 5855 after 18 hrs by agar dilution method; outline: as §1
Listeria innocua = experiment: Antibacterial activity against Listeria innocua E044 after 18 hrs by agar dilution method; outline: as §1
Listeria monocytogenes [21] = experiment: Antibacterial activity against Listeria monocytogenes CIP 103575 after 18 hrs by agar dilution method; outline: as §1
Listeria monocytogenes [22] = experiment: Antibacterial activity against Listeria monocytogenes N783 after 18 hrs by agar dilution method; outline: as §1
Listeria monocytogenes [23] = experiment: Antibacterial activity against Listeria monocytogenes N836 after 18 hrs by agar dilution method; outline: as §1
Listeria monocytogenes [24] = experiment: Antibacterial activity against Listeria monocytogenes N851 after 18 hrs by agar dilution method; outline: as §1
Staphylococcus aureus [25] = experiment: Antibacterial activity against Staphylococcus aureus ATCC 25923 after 18 hrs by agar dilution method; outline: as §1
Staphylococcus aureus [26] = experiment: Antibacterial activity against Staphylococcus aureus ATCC 9144 oxford after 18 hrs by agar dilution method; outline: as §1
Staphylococcus aureus [27] = experiment: Antibacterial activity against Staphylococcus aureus CIP 483 after 18 hrs by agar dilution method; outline: as §1
Staphylococcus aureus [28] = experiment: Antibacterial activity against Staphylococcus aureus CIP 53154 after 18 hrs by agar dilution method; outline: as §1
Staphylococcus aureus [29] = experiment: Antibacterial activity against Staphylococcus aureus CIP 53156 after 18 hrs by agar dilution method; outline: as §1
Staphylococcus aureus [30] = experiment: Antibacterial activity against Staphylococcus aureus CIP 5710 after 18 hrs by agar dilution method; outline: as §1
Staphylococcus aureus [31] = experiment: Antibacterial activity against Staphylococcus aureus CIP 7625 after 18 hrs by agar dilution method; outline: as §1
Staphylococcus aureus [32] = experiment: Antibacterial activity against Staphylococcus aureus CRBIP 2121 after 18 hrs by agar dilution method; outline: as §1
[33] = tested on: Staphylococcus epidermidis; experiment: Antibacterial activity against Staphylococcus epidermidis CIP 53124 after 18 hrs by agar dilution method; outline: as §1
[34] = tested on: Staphylococcus haemolyticus; experiment: Antibacterial activity against Staphylococcus haemolyticus CIP 8156 after 18 hrs by agar dilution method; outline: as §1
[35] = tested on: Staphylococcus intermedius; experiment: Antibacterial activity against Staphylococcus intermedius N987 after 18 hrs by agar dilution method; outline: as §1
[36] = tested on: Staphylococcus lugdunensis; experiment: Antibacterial activity against Staphylococcus lugdunensis ATCC 43809 after 18 hrs by agar dilution method; outline: as §1
[37] = tested on: Staphylococcus saprophyticus; experiment: Antibacterial activity against Staphylococcus saprophyticus CIP 76125 after 18 hrs by agar dilution method; outline: as §1
[38] = tested on: Staphylococcus saprophyticus; experiment: Antibacterial activity against Staphylococcus saprophyticus E260 after 18 hrs by agar dilution method; outline: as §1
Mammaliicoccus sciuri = experiment: Antibacterial activity against Staphylococcus sciuri N993 after 18 hrs by agar dilution method; outline: as §1
Streptococcus agalactiae = experiment: Antibacterial activity against Streptococcus agalactiae CIP 103227 after 18 hrs by agar dilution method; outline: as §1

CC1(C)S[C@@H]2[C@H](NC(=O)[C@H](N)c3ccc(O)cc3)C(=O)N2[C@H]1C(=O)O [AMOXICILLIN]
MIC (Bacillus cereus [1]; CIP 6624, 18 h): 11 µM (≈ 4.02 µg/mL) | MIC (Bacillus cereus [2]; N190, 18 h): 44 µM (≈ 16.1 µg/mL) | MIC (Bacillus cereus [3]; N258, 18 h): 11 µM (≈ 4.02 µg/mL) | MIC (Bacillus cereus [4]; N349, 18 h): 11 µM (≈ 4.02 µg/mL) | MIC (Bacillus spizizenii; ATCC 6633, 18 h): ≤ 0.2 µM | MIC (Corynebacterium striatum; N840, 18 h): 350 µM (≈ 128 µg/mL) | MIC (Enterococcus avium; CIP 104053, 18 h): 0.7 µM (≈ 0.256 µg/mL) | MIC ([5]; N487, 18 h): 0.7 µM (≈ 0.256 µg/mL) | MIC ([6]; CIP 103018, 18 h): 0.7 µM (≈ 0.256 µg/mL) | MIC (Enterococcus durans; CIP 104999, 18 h): 1.4 µM (≈ 0.512 µg/mL) | MIC (Enterococcus faecalis [7]; CIP 103214, 18 h): 1.4 µM (≈ 0.512 µg/mL) | MIC (Enterococcus faecalis [8]; CIP 104676, 18 h): 1.4 µM (≈ 0.512 µg/mL) | MIC (Enterococcus faecalis [9]; N491, 18 h): 0.7 µM (≈ 0.256 µg/mL) | MIC (Enterococcus faecalis [10]; N518, 18 h): 0.7 µM (≈ 0.256 µg/mL) | MIC (Enterococcus faecalis [11]; N520, 18 h): 3 µM (≈ 1.1 µg/mL) | MIC (Enterococcus faecium [12]; CIP 103014, 18 h): 0.7 µM (≈ 0.256 µg/mL) | MIC (Enterococcus faecium [13]; CIP 107387, 18 h): 175 µM (≈ 63.9 µg/mL) | MIC (Enterococcus faecium [14]; N490, 18 h): 22 µM (≈ 8.04 µg/mL) | MIC (Enterococcus faecium [15]; N507, 18 h): 350 µM (≈ 128 µg/mL) | MIC (Enterococcus faecium [16]; N733, 18 h): > 350 µM | MIC (Enterococcus faecium [17]; N823, 18 h): 350 µM (≈ 128 µg/mL) | MIC (Enterococcus gallinarum [18]; CIP 105985, 18 h): 1.4 µM (≈ 0.512 µg/mL) | MIC (Enterococcus gallinarum [19]; N489, 18 h): 0.7 µM (≈ 0.256 µg/mL) | MIC (Enterococcus gallinarum [20]; N492, 18 h): 0.7 µM (≈ 0.256 µg/mL) | MIC (Enterococcus hirae; CIP 5855, 18 h): 1.4 µM (≈ 0.512 µg/mL) | MIC (Listeria innocua; E044, 18 h): 0.7 µM (≈ 0.256 µg/mL) | MIC (Listeria monocytogenes [21]; CIP 103575, 18 h): 0.7 µM (≈ 0.256 µg/mL) | MIC (Listeria monocytogenes [22]; N783, 18 h): 0.7 µM (≈ 0.256 µg/mL) | MIC (Listeria monocytogenes [23]; N836, 18 h): 0.7 µM (≈ 0.256 µg/mL) | MIC (Listeria monocytogenes [24]; N851, 18 h): 0.7 µM (≈ 0.256 µg/mL) | MIC (Staphylococcus aureus [25]; ATCC 25923, 18 h): 0.3 µM (≈ 0.11 µg/mL) | MIC (Staphylococcus aureus [26]): ≤ 0.2 µM | MIC (Staphylococcus aureus [27]; CIP 483, 18 h): 0.3 µM (≈ 0.11 µg/mL) | MIC (Staphylococcus aureus [28]; CIP 53154, 18 h): 0.3 µM (≈ 0.11 µg/mL) | MIC (Staphylococcus aureus [29]; CIP 53156, 18 h): ≤ 0.2 µM | MIC (Staphylococcus aureus [30]; CIP 5710, 18 h): 0.7 µM (≈ 0.256 µg/mL) | MIC (Staphylococcus aureus [31]; CIP 7625, 18 h): 0.3 µM (≈ 0.11 µg/mL) | MIC (Staphylococcus aureus [32]; CRBIP 2121, 18 h): 175 µM (≈ 63.9 µg/mL) | MIC ([33]; CIP 53124, 18 h): ≤ 0.2 µM | MIC ([34]; CIP 8156, 18 h): ≤ 0.2 µM | MIC ([35]; N987, 18 h): 88 µM (≈ 32.2 µg/mL) | MIC ([36]; ATCC 43809, 18 h): 0.7 µM (≈ 0.256 µg/mL) | MIC ([37]; CIP 76125, 18 h): 0.7 µM (≈ 0.256 µg/mL) | MIC ([38]; E260, 18 h): 0.7 µM (≈ 0.256 µg/mL) | MIC (Mammaliicoccus sciuri; N993, 18 h): 0.7 µM (≈ 0.256 µg/mL) | MIC (Streptococcus agalactiae; ATCC 13813, 18 h): ≤ 0.2 µM

GENTAMICIN
MIC (Bacillus cereus [1]): 1 µM | MIC (Bacillus cereus [2]): 1 µM | MIC (Bacillus cereus [3]): 2 µM | MIC (Bacillus cereus [4]): 2 µM | MIC (Bacillus spizizenii): 0.3 µM | MIC (Corynebacterium striatum): > 278 µM | MIC (Enterococcus avium): 2 µM | MIC [5]: 9 µM | MIC [6]: 9 µM | MIC (Enterococcus durans): 17 µM | MIC (Enterococcus faecalis [7]): 35 µM | MIC (Enterococcus faecalis [8]): > 278 µM | MIC (Enterococcus faecalis [9]): > 278 µM | MIC (Enterococcus faecalis [10]): 70 µM | MIC (Enterococcus faecalis [11]): > 278 µM | MIC (Enterococcus faecium [12]): 17 µM | MIC (Enterococcus faecium [13]): > 278 µM | MIC (Enterococcus faecium [14]): > 278 µM | MIC (Enterococcus faecium [15]): > 278 µM | MIC (Enterococcus faecium [16]): > 278 µM | MIC (Enterococcus faecium [17]): > 278 µM | MIC (Enterococcus gallinarum [18]): 17 µM | MIC (Enterococcus gallinarum [19]): 4 µM | MIC (Enterococcus gallinarum [20]): 17 µM | MIC (Enterococcus hirae): 35 µM | MIC (Listeria innocua): 1 µM | MIC (Listeria monocytogenes [21]): 1 µM | MIC (Listeria monocytogenes [22]): 1 µM | MIC (Listeria monocytogenes [23]): 1 µM | MIC (Listeria monocytogenes [24]): 1 µM | MIC (Staphylococcus aureus [25]): 1 µM | MIC (Staphylococcus aureus [26]): 0.5 µM | MIC (Staphylococcus aureus [27]): 1 µM | MIC (Staphylococcus aureus [28]): 4 µM | MIC (Staphylococcus aureus [29]): 1 µM | MIC (Staphylococcus aureus [30]): 1 µM | MIC (Staphylococcus aureus [31]): 1 µM | MIC (Staphylococcus aureus [32]): > 278 µM | MIC [33]: 0.5 µM | MIC [34]: < 0.14 µM | MIC [35]: 139 µM | MIC [36]: 0.5 µM | MIC [37]: 0.3 µM | MIC [38]: < 0.14 µM | MIC (Mammaliicoccus sciuri): < 0.14 µM | MIC (Streptococcus agalactiae; ATCC 13813): 2 µM
